Data reported in ChEMBL document CHEMBL2380217, “Design, synthesis, and biological evaluation of aminoalkylindole derivatives as cannabinoid receptor ligands with potential for treatment of alcohol abuse” (J Med Chem, 2013).
The source made the active and inactive calls. No cut-off for these calls is given here.

Columns and labels:
[1] = biological target: Cannabinoid receptor 1 (Mus musculus) (UniProt P47746); assay: Displacement of [3H]CP-55940 from mouse brain CB1 receptor at 1 uM after 90 mins by scintillation counting analysis; type: tissue-based
Chain of Cannabinoid receptor 1 (Mus musculus) (P47746 whole entry): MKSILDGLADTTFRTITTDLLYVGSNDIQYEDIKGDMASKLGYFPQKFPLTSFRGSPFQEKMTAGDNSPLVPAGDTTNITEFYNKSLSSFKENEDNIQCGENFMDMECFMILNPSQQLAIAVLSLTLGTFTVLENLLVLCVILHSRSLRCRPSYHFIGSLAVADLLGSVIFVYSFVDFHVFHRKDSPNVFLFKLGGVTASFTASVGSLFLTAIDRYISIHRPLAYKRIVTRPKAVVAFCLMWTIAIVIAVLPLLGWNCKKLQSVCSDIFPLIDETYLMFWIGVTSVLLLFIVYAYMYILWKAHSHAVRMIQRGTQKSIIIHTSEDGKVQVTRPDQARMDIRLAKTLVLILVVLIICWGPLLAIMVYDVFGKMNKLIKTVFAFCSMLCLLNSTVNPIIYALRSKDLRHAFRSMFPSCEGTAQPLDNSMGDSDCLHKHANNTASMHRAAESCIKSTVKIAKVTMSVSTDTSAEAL
Outline: (§1)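 Buffer: 50 mM Tris, 0.05% BSA, 0.1% ethanol; triplicate. Non-specific binding with 10 μM WIN-55,212-2. Bound ligand collected by GF/B filtration and counted by liquid scintillation. Specific binding expressed as % of that without competitor.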

[2] = biological target: Cannabinoid receptor 2 (Mus musculus) (UniProt P47936); assay: Displacement of [3H]CP-55940 from mouse […] CB2 receptor at 1 uM after 90 mins by scintillation counting analysis; type: tissue-based; outline: as §1
Chain of Cannabinoid receptor 2 (Mus musculus) (P47936 whole entry): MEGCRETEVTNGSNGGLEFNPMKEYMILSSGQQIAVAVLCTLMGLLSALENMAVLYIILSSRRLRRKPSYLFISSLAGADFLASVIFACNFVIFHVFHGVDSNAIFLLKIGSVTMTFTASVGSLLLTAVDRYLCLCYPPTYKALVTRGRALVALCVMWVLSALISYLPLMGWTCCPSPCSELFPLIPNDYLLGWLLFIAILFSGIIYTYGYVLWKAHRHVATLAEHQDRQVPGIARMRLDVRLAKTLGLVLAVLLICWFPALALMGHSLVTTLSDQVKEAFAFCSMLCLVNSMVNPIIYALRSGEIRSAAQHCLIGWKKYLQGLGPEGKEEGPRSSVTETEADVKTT

Mus musculus [3] = assay: Reduction in ethyl alcohol preference in Swiss mouse at 10 mg/kg, ip for 10 days; type: functional, organism-based; parameters: dose 10 mg/kg
Outline: (§2)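 Male NIH Swiss mice in a two-bottle home-cage choice, 10% (v/v) ethanol vs water, 24 h access. Intake read twice weekly and bottle positions switched. Preference = ethanol/total fluid × 100. After stable baseline (<10% variation over 3 days), 10 mg/kg i.p. daily for 10 days. Vehicle: 8% Tween/92% water, given for 10 days. Body weight tracked.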

Mus musculus [4] = assay: Toxicity in Swiss mouse assessed as reduction in body weight at 10 mg/kg, ip for 10 days; type: organism-based; parameters: dose 10 mg/kg, route intraperitoneal; conditions: in vivo, 240 h; outline: as §2
Mus musculus [5] = assay: Inhibition of ethyl alcohol-induced conditioned place preference in Swiss mouse at 10 mg/kg, ip administered 1 hr prior to ethyl alcohol pairing; type: functional, organism-based; parameters: dose 10 mg/kg
Outline: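 Male NIH Swiss mice in 3-compartment chambers. 30-min pre-test to find preferred side. Then Mon–Thu daily: saline in the preferred side (30 min) and, ~4 h later, 2 g/kg ethanol in the non-preferred side (30 min). Compound 10 mg/kg given 1 h before each ethanol pairing. Friday post-test; score = post minus pre time on the ethanol side. One-way ANOVA with Tukey.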

Mus musculus [6] = assay: Toxicity in Swiss mouse assessed as alteration in total fluid intake at 10 mg/kg, ip for 10 days; type: organism-based; parameters: dose 10 mg/kg, route intraperitoneal; conditions: in vivo, 240 h; outline: as §2
[7] = biological target: Cannabinoid receptor 1 (Mus musculus) (UniProt P47746); assay: Agonist activity at CB1 receptor in mouse Neuro2a cells assessed as inhibition of forskolin-stimulated adenylyl cyclase activity at 10 uM after 15 mins by liquid scintillation spectrophotometry; type: functional, cell-based
Outline: (§3)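 Neuro2A-WT (endogenous CB1), CHO-hCB2 or CHO-WT cells, 4 million per well, attached overnight. Labelled 4 h at 37 °C with [3H]adenine 2.5 μCi/mL plus 0.5 mM IBMX. Then 15 min at 37 °C in KRH buffer with 0.5 mM IBMX, 10 μM forskolin, and vehicle (0.2% ethanol) or compound (0.1 nM–10 μM), triplicate. Stopped with HCl; [3H]cAMP isolated on acidic alumina, counted by scintillation. Expressed as % of vehicle cAMP. Antagonist added 5 min before agonist.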

Cannabinoid receptor 2 [8] = biological target: T1, Cannabinoid receptor 2 (Homo sapiens, UniProt P34972); assay: Agonist activity at human CB2 receptor transfected in CHO cells assessed as inhibition of forskolin-stimulated adenylyl cyclase activity at 10 uM after 15 mins by liquid scintillation spectrophotometry; type: functional, cell-based; outline: as §3
T1 sequence (P34972 whole entry): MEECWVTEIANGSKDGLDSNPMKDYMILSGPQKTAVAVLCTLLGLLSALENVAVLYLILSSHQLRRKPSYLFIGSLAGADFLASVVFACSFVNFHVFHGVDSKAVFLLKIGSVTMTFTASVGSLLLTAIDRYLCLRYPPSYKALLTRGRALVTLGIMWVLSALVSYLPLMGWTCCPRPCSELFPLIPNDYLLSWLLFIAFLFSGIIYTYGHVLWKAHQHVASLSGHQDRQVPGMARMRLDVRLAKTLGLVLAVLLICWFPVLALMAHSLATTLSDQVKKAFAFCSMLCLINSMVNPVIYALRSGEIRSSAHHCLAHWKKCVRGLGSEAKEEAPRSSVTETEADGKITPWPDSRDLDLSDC

[9] = biological target: Cannabinoid receptor 1 (Mus musculus) (UniProt P47746); assay: Antagonist activity at CB1 receptor in mouse Neuro2a cells assessed as forskolin-stimulated adenylyl cyclase activity at 1 uM after 15 mins by liquid scintillation spectrophotometry in presence of JWH-073; type: functional, cell-based; outline: as §3
Cannabinoid receptor 2 [10] = biological target: T1, Cannabinoid receptor 2; assay: Agonist activity at human CB2 receptor transfected in CHO cells assessed as inhibition of forskolin-stimulated adenylyl cyclase activity after 15 mins by liquid scintillation spectrophotometry; type: functional, cell-based; outline: as §3
Cannabinoid receptor 1 = Cannabinoid receptor 1 (Mus musculus, UniProt P47746); assay: Agonist activity at CB1 receptor in mouse Neuro2a cells assessed as inhibition of forskolin-stimulated adenylyl cyclase activity after 15 mins by liquid scintillation spectrophotometry; type: functional, cell-based
Chain of Cannabinoid receptor 1 (P47746 whole entry): as the sequence (P47746 whole entry) above
Outline: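 Neuro2A cells with endogenous CB1, plated overnight to 80–90% confluency, labelled 4 h at 37 °C with [3H]adenine (2.5 μCi/mL) plus 0.5 mM IBMX. Then 15 min at 37 °C in Krebs Ringer HEPES with 0.5 mM IBMX, 10 μM forskolin and compound (0.1 nM–10 μM; 10 μM for the screen) or 0.2% ethanol vehicle, in triplicate. HCl stop, alumina column. [3H]cAMP is given as % of vehicle.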

Mus musculus [11] = assay: Antagonist activity at CB1 receptor in Swiss mouse assessed as reduction in hypothermic effect at 10 mg/kg, ip administered 30 mins prior to JWH-073 addition; type: functional, organism-based; parameters: dose 10 mg/kg
Outline: (§4)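 Male NIH Swiss mice (25–30 g) with glass-encapsulated radiotelemetry probes implanted in the peritoneal cavity; at least 7 days of recovery, housed singly. Baseline recorded for at least 1 hr, then i.p. injection of drug or vehicle. […] Groups of 4–8. One-way ANOVA with Tukey.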

CHO = assay: Effect on adenylyl cyclase activity in wild type CHO cells at 10 uM; type: cell-based; conditions: Cricetulus griseus; outline: as §3
Mus musculus [12] = assay: Agonist activity at CB1 receptor in Swiss mouse assessed as hypothermic effect at 10 mg/kg, ip; type: functional, organism-based; parameters: dose 10 mg/kg; outline: as §4

Q: CCCCn1cc(C(=O)Cc2ccc(F)cc2)c2cccc(CC)c21 was tested. Which Activity [1] did it give?
A: The Activity was 63%.

Q: What about the Activity [2] of the same molecule?
A: The Activity was 88%.

Q: What does the source list for CCCCn1cc(C(=O)Cc2ccc(F)cc2)c2cccc(O)c21?
A: Activity [1]: 29%; Activity [2]: 10%

Q: Cc1c(C(=O)NN2CCCCC2)nn(-c2ccc(Cl)cc2Cl)c1-c1ccc(Cl)cc1 [RIMONABANT] was tested. Which Activity (Mus musculus [3]) did it give?
A: Its Activity is “Active”.

Q: What about the Activity (Mus musculus [4]) of the same molecule?
A: The Activity was “Toxic”.

Q: And the Activity (Mus musculus [5])?
A: Its Activity is “Active”.

Q: And the Activity (Mus musculus [6])?
A: The Activity was “Toxic”.

Q: What does the source list for CCCCn1cc(C(=O)Cc2cccc3ccccc23)c2cccc(OC)c21?
A: inhibition [7]: 34%; Activity [1]: 81%; Activity [2]: 91%

Q: How did the Activity [1] turn out when CCCCn1cc(C(=O)Cc2ccc(F)c(F)c2)c2cccc(OC)c21 was run?
A: Its Activity is 41%.

Q: What about the Activity [2] of the same molecule?
A: The Activity was 80%.

Q: CCCCn1cc(C(=O)c2cccc3ccccc23)c2cccc(OC)c21 was tested. Which inhibition [7] did it give?
A: Its inhibition is 51%.

Q: What about the Activity [1] of the same molecule?
A: The Activity was 93%.

Q: And the Activity [2]?
A: The Activity was 100%.

Q: And the inhibition (Cannabinoid receptor 2 [8])?
A: Its inhibition is 52%.

Q: Which results are given for CCCCn1cc(C(=O)Cc2ccccc2)c2cccc(O)c21?
A: Activity [1]: 21%; Activity [2]: 20%

Q: How did the inhibition [7] turn out when CCCCn1cc(C(=O)c2cccc3ccccc23)c2cc(O)ccc21 was run?
A: Its inhibition is 39%.

Q: What about the Activity [1] of the same molecule?
A: Its Activity is 97%.

Q: What about the Activity [2] of the same molecule?
A: Its Activity is 91%.

Q: What about the inhibition (Cannabinoid receptor 2 [8]) of the same molecule?
A: Its inhibition is 37%.

Q: For CCCCn1cc(C(=O)Cc2ccccc2F)c2cccc(OC)c21, which inhibition [7] is on record?
A: The inhibition was 45%.

Q: And the Activity [1]?
A: Its Activity is 84%.

Q: What about the Activity [2] of the same molecule?
A: Its Activity is 99%.

Q: What about the inhibition (Cannabinoid receptor 2 [8]) of the same molecule?
A: Its inhibition is 1%.

Q: With CC1=CC[C@@H]2[C@@H](C1)c1c(O)cc(CC#CCCCNS(C)(=O)=O)cc1OC2(C)C as the molecule, how does the Activity [9] read?
A: Its Activity is “Active”.

Q: Which results are given for COc1cccc2c(C(=O)c3cccc4ccccc34)cn(CCN3CCOCC3)c12?
A: inhibition [7]: 39%; Activity [1]: 100%; Activity [2]: 100%; inhibition (Cannabinoid receptor 2 [8]): 37%

Q: CCCCn1cc(C(=O)Cc2cccc(F)c2F)c2cccc(OC)c21 was tested. Which inhibition [7] did it give?
A: The inhibition was 35%.

Q: What about the Activity [1] of the same molecule?
A: The Activity was 80%.

Q: What about the Activity [2] of the same molecule?
A: Its Activity is 97%.

Q: And the inhibition (Cannabinoid receptor 2 [8])?
A: The inhibition was -6%.

Q: CCCCCCC(C)(C)c1ccc([C@@H]2C[C@H](O)CC[C@H]2CCCO)c(O)c1 was tested. Which inhibition [7] did it give?
A: The inhibition was 45%.

Q: Which Ki (Cannabinoid receptor 2 [10]) does the source give for CCCCn1cc(C(=O)c2cccc3ccccc23)c2cccc(O)c21 here?
A: The Ki was 78.3 nM.

Q: What about the IC50 (Cannabinoid receptor 1) of the same molecule?
A: Its IC50 is 225 nM.

Q: What about the Ki (Cannabinoid receptor 1) of the same molecule?
A: Its Ki is 24.2 nM.

Q: And the inhibition [7]?
A: Its inhibition is 55%.

Q: And the Activity [1]?
A: Its Activity is 99%.

Q: What about the Activity [2] of the same molecule?
A: Its Activity is 90%.

Q: And the inhibition (Cannabinoid receptor 2 [8])?
A: Its inhibition is 38%.

Q: What does the source list for CCCCn1cc(-c2ccc3ccccc3c2)c2cccc(OC)c21?
A: Activity (Mus musculus [3]): Active; Activity (Mus musculus [4]): Non-toxic; inhibition [7]: 16%; Activity [9]: Active; Activity (Mus musculus [5]): Active; Activity [1]: 82%; Activity [2]: 91%; inhibition (Cannabinoid receptor 2 [8]): 20.8%; Activity (Mus musculus [11]): Active; Activity (CHO): inactive; Activity (Mus musculus [6]): Toxic

Q: Which results are given for CCCCn1cc(-c2cccc3ccccc23)c2cccc(OC)c21?
A: inhibition [7]: 39%; Activity [1]: 98%; Activity [2]: 97%; inhibition (Cannabinoid receptor 2 [8]): 37%

Q: Which results are given for CCCCn1cc(C(=O)c2cccc3ccccc23)c2cc(OC)ccc21?
A: inhibition [7]: 47%; Activity [1]: 90%; Activity [2]: 90%; inhibition (Cannabinoid receptor 2 [8]): 31%

Q: How did the Activity [1] turn out when CCCCn1cc(C(=O)Cc2ccc(OC)cc2)c2cccc(OC)c21 was run?
A: Its Activity is 38%.

Q: What about the Activity [2] of the same molecule?
A: Its Activity is 64%.

Q: CCCCn1cc(C(=O)Cc2cccc3ccccc23)c2cccc(O)c21 was tested. Which Activity [1] did it give?
A: Its Activity is 37%.

Q: What about the Activity [2] of the same molecule?
A: The Activity was 21%.

Q: What does the source list for CCCCn1cc(C(=O)Cc2ccccc2)c2cccc(OC)c21?
A: inhibition [7]: 34%; Activity [1]: 69%; Activity [2]: 91%; inhibition (Cannabinoid receptor 2 [8]): 16%

Q: What does the source list for CCCCn1cc(C(=O)c2ccc(F)cc2)c2cccc(OC)c21?
A: inhibition [7]: 45%; Activity [1]: 84%; Activity [2]: 99%; inhibition (Cannabinoid receptor 2 [8]): 38%

Q: CCCCn1cc(C(=O)Cc2ccc(F)cc2)c2cccc(OC)c21 was tested. Which inhibition [7] did it give?
A: The inhibition was -4%.

Q: And the Activity [1]?
A: Its Activity is 55%.

Q: What about the Activity [2] of the same molecule?
A: Its Activity is 80%.

Q: What about the inhibition (Cannabinoid receptor 2 [8]) of the same molecule?
A: Its inhibition is 22%.

Q: With CCCCn1cc(C(=O)c2cccc3ccccc23)c2ccccc21 as the molecule, how does the Ki (Cannabinoid receptor 2 [10]) read?
A: Its Ki is 9.8 nM.

Q: What about the Ki (Cannabinoid receptor 1) of the same molecule?
A: Its Ki is 12.9 nM.

Q: And the Activity (Mus musculus [12])?
A: Its Activity is “Active”.

Q: Which results are given for CCCCn1cc(C(=O)Cc2ccc(O)cc2)c2cccc(O)c21?
A: Activity [1]: 10%; Activity [2]: 10%

Q: For CCCCn1cc(C(=O)Cc2cccc(F)c2)c2cccc(OC)c21, which Activity [1] is on record?
A: The Activity was 63%.

Q: What about the Activity [2] of the same molecule?
A: The Activity was 91%.

Q: With CCCCn1cc(Cc2cccc3ccccc23)c2cccc(OC)c21 as the molecule, how does the Activity (Mus musculus [3]) read?
A: Its Activity is “Active”.

Q: And the Activity (Mus musculus [4])?
A: Its Activity is “Non-toxic”.

Q: What about the inhibition [7] of the same molecule?
A: The inhibition was 18%.

Q: What about the Activity [9] of the same molecule?
A: The Activity was “Active”.

Q: What about the Activity (Mus musculus [5]) of the same molecule?
A: The Activity was “Active”.

Q: What about the Activity [1] of the same molecule?
A: Its Activity is 90%.

Q: And the Activity [2]?
A: Its Activity is 97%.

Q: What about the inhibition (Cannabinoid receptor 2 [8]) of the same molecule?
A: The inhibition was 33%.

Q: What about the Activity (Mus musculus [11]) of the same molecule?
A: Its Activity is “Active”.

Q: And the Activity (CHO)?
A: Its Activity is “inactive”.

Q: And the Activity (Mus musculus [6])?
A: The Activity was “Toxic”.
